Data set [1] has as its system Bone marrow cell. In words: Adjuvanted-antitumor vaccine activity in C57BL/6 mouse bone marrow derived cells assessed as induction of IL-12 production at 10^-4 to 10^1 ug/ml incubated for 48 hrs by ELISA. The class given is functional, cell-based. As to conditions: dose 0.0001-10 µg/ml. The method, boiled down:
(§1)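 BMDCs from C57BL/6 bone marrow grown 6 days in 2-ME/10% FCS RPMI with GM-CSF-containing supernatant, about 60−70% CD11c⁺CD11b⁺. 10⁵ cells incubated at 37 °C for 48 h with increasing compound concentrations. IL-12p40 and IL-6 measured in supernatants by ELISA.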
(ELISA stands for enzyme-linked immunosorbent assay.)

In data set [2] the test system is Bone marrow cell. Briefly: Adjuvanted-antitumor vaccine activity in C57BL/6 mouse bone marrow derived cells assessed as induction of IL-6 production at 10^-4 to 10^1 ug/ml incubated for 48 hrs by ELISA. As to conditions: dose 0.0001-10 µg/ml. Type of data set: functional, cell-based. The method, boiled down:
as §1

The test system of data set [3] is Mus musculus. In words: Adjuvanted-antitumor vaccine activity in C57BL/6 mouse assessed as fold increase in OT-2 T cells in spleen at 11.7 nmol, ID coadministered with OT2-derived CD4+ T cell after 5 days […]. Type of data set: functional. As to conditions: for fold change (FC): time 5 day. An outline of the steps:
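2 × 10⁵ OT-II CD4⁺ T cells (from OT-II Rag2 TCR-transgenic knockout mice) transferred into C57BL/6 mice (6−10 weeks, n = 3 per group), then intradermal immunization with 11.7 nmol per mouse. Spleen collected after 5 days; OT-II cells counted by flow cytometry with anti-CD4, anti-Vα2 and anti-Vβ5.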

The test system of data set [4] is CD4+ve Th. Briefly: Cytotoxicity against OT2 mouse CD4-positive T cells xenografted in C57BL/6 mouse assessed as reduction in cell viability in splenocytes by flow cytometry analysis. Type of data set: cell-based. Particulars: in vivo. For orientation: Flow cytometry measures light scatter and fluorescence of single cells or particles in a stream.
Data set [5] is filed under the species Mus musculus. Briefly: Adjuvanted-antitumor vaccine activity in C57BL/6 mouse assessed as induction of OT2-T cell mediated IFNgamma production in lymph node at 1 ug/ml, ID incubated for 5 days by anti-IFNgamma staining based flow cytometry. As to conditions: dose 1.0 µg/ml, time 5.0 day. The class given is functional, organism-based.
Data set [6] is filed under the species Mus musculus. Briefly: Adjuvanted-antitumor vaccine activity in C57BL/6 mouse assessed as induction of OT2-T cell mediated IFNgamma production in lymph node at 11.7 nmol, ID incubated for 5 days by anti-IFNgamma staining based flow cytometry. Particulars: time 5.0 day. Type of data set: functional, organism-based. The method, boiled down:
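Lymph node cells taken at day 5, 5 × 10⁵ per well, restimulated 2 h at 37 °C with 50 μg/mL OVA 323−339 plus GolgiPlug. Fixed, permeabilized, stained with anti-CD4, anti-CD3 and anti-IFNγ; flow cytometry.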

For data set [7], the species on record is Mus musculus. In words: Adjuvanted-antitumor vaccine activity in C57BL/6 mouse assessed as induction of OT2-T cell mediated IFNgamma production in splenocytes at 11.7 nmol, ID followed by stimulation with OVA(323 to 339) peptide after 48 hrs by ELISA. Type of data set: functional, organism-based. An outline of the steps: (§2)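 OT-II CD4⁺ T cells (2 × 10⁵) transferred into C57BL/6 mice (n = 3 per group), then 11.7 nmol per mouse given intradermally. Splenocytes harvested at day 5, cultured at 5 × 10⁵ per well with or without OVA 323−339 (1 μg/mL) at 37 °C for 48 h. IFN-γ and IL-5 measured in supernatants by ELISA.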

The species named for data set [8] is Mus musculus. Briefly: Adjuvanted-antitumor vaccine activity in C57BL/6 mouse assessed as induction of OT2-T cell mediated IL-5 production in splenocytes at 11.7 nmol, ID followed by stimulation with OVA(323 to 339) peptide incubated for 48 hrs by ELISA. The class given is functional, organism-based. The method, boiled down: as §2
The species named for data set [9] is Mus musculus. In words: Immuno-adjuvant activity in C57BL/6 mouse assessed as antibody response to Tn3G7K by measuring serum IgG levels at 11 .7 nmol, ID at day 0 and day 21 and measured post second dose. The class given is functional, organism-based. Particulars: time 21.0 day. An outline of the steps: (§3)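 Female C57BL/6 mice, 6 weeks old, were immunized intradermally with 11.7 nmol on days 0 and 21, and sera were taken on day 28. IgG was measured by ELISA on plates coated at 1 μg/mL, with the biotinylated Tn peptide captured on streptavidin plates for 1 h at 37 °C. Serum dilution series were detected with anti-mouse IgG-HRP and OPD/H2O2, read at 492 nm. Titer is the log10 of the highest dilution giving twice the absorbance of naive serum at 1/100, reported as mean SD.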

The species named for data set [10] is Mus musculus. In words: Immuno-adjuvant activity in C57BL/6 mouse assessed as antibody response to (2R,8R,11S,14R,20R)-14-(2-amino-2-oxoethyl)-20-((2S,5R,8S,11R,14S,17R,20S,23R,26S)-5,14-bis((1H-imidazol-5-yl)methyl)-36-(4-(22-(4-((6-amino-2-(2-methoxyethoxy)-8-oxo-7H-purin-9(8H)-yl)methyl)phenyl)-3,7,11,15,22-pentaoxo-6-(3-((2S,3S,4S,5S,6R)-3,4,5-trihydroxy-6-(hydroxymethyl)tetrahydro-2H-pyran-2-yloxy)propyl)-10,14-bis(3-((2S,3S,4S,5S,6S)-3,4,5-trihydroxy-6-(hydroxymethyl)tetrahydro-2H-pyran-2-yloxy)propyl)-2,6,10,14,21-pentaazadocosyl)-1H-1,2,3-triazol-1-yl)-23-(3-amino-3-oxopropyl)-29-sec-butyl-26-(hydroxymethyl)-17-isopropyl-2,8,11,20-tetramethyl-4,7,10,13,16,19,22,25,28,31-decaoxo-3,6,9,12,15,18,21,24,27,30-decaazahexatriacontanamido)-17-sec-butyl-11-(2-carboxyethyl)-2-(3-guanidinopropyl)-8-methyl-4,7,10,13,16,19-hexaoxo-3,6,9,12,15,18-hexaazatricosane-1,23-dioic acid by measuring serum IgG levels at 11 .7 nmol, ID at day 0 and day 21 and measured post second dose. The class given is functional, organism-based. The method, boiled down:
as §3

Data set [11] is filed under the species Mus musculus. In words: Immuno-adjuvant activity in immunized-C57BL/6 mouse assessed as antibody recognition in sera against 21 at 11 .7 nmol, ID at day 1 and day 20 and measured post second dose on day 27. The class given is functional, organism-based. An outline of the steps: (§4)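 C57BL/6 mice, n = 3 per group, received 11.7 nmol intradermally on days 1 and 20, and sera were taken on day 27. ELISA plates were coated at 1 μg/mL with the peptoid or the biotinylated Tn3G7K, the latter on streptavidin plates for 1 h at 37 °C. Serially diluted sera were detected with anti-mouse IgG-HRP and OPD, read at 492 nm. Log10 titer is the dilution giving twice the absorbance of 1/100 naive serum.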

The species entered for data set [12] is Mus musculus. In words: Immuno-adjuvant activity in immunized-C57BL/6 mouse assessed as antibody recognition in sera against 22 at 11 .7 nmol, ID at day 1 and day 20 and measured post second dose on day 27. Type of data set: functional, organism-based. The method, boiled down:
as §4

Data set [13] is filed under the species Mus musculus. Briefly: Immuno-adjuvant activity in immunized-C57BL/6 mouse assessed as antibody recognition in sera against Tn3G7K at 11 .7 nmol, ID at day 1 and day 20 and measured post second dose on day 27. Type of data set: functional, organism-based. An outline of the steps:
as §4

Data set [14] is filed under the species Mus musculus. In words: Immuno-adjuvant activity in C57BL/6 mouse assessed as antibody response to OVA peptide by measuring serum IgG levels at 11 .7 nmol, ID at day 0 and day 21 and measured post second dose. Type of data set: functional, organism-based. As to conditions: time 21.0 day.
Data set [15] deals with Bone marrow cell. In words: Adjuvanted-antitumor vaccine activity in C57BL/6 mouse bone marrow derived cells assessed as induction of T cell activation at 10^-4 to 10^1 ug/ml incubated for 3 days in presence of mouse OT2-derived CD4+ T cell by ELISA. Particulars: dose 1.0 µg/ml, time 72.0 hrs.

Active and inactive are the calls of the source. The rule behind the calls is not given here. Numbered stars: 1 amine (or outer) side, 2 acyl side, 3 side chain; on linkers, the order of the positions; unused ones are H or OH. Square brackets hold non-standard residues; d marks the D form. Peptide text beside a SMILES is read from it. * marks the point of attachment. X4 = O=C(CCN(CCCO[C@H]1O[C@H](CO)[C@@H](O)[C@H](O)[C@@H]1O)[*:1])[*:2]; X3 = COCCOc1nc(N)c2[nH]c(=O)n(Cc3ccc(C(=O)*)cc3)c2n1; X2 = O=C(CCCCCn1cc(CN[*:1])nn1)[*:2]; Ahx = NCCCCCC(=O)O

With `CC(=O)N[C@H]1[C@@H](OCCCNCCC(=O)N(CCCO[C@H]2O[C@H](CO)[C@H](O)[C@H](O)[C@H]2NC(C)=O)CCC(=O)N(CCCO[C@H]2O[C@H](CO)[C@H](O)[C@H](O)[C@H]2NC(C)=O)CCC(=O)OC(C)(C)C)O[C@H](CO)[C@H](O)[C@@H]1O`, the result in data set [1] and in data set [2] was inactive.

With `CC[C@H](C)[C@H](N)C(=O)N[C@@H](CO)C(=O)N[C@@H](CCC(N)=O)C(=O)N[C@@H](C)C(=O)N[C@H](C(=O)N[C@@H](Cc1cnc[nH]1)C(=O)N[C@@H](C)C(=O)N[C@@H](C)C(=O)N[C@@H](Cc1cnc[nH]1)C(=O)N[C@@H](C)C(=O)N[C@@H](CCC(=O)O)C(=O)N[C@H](C(=O)N[C@@H](CC(N)=O)C(=O)N[C@@H](CCC(=O)O)C(=O)N[C@@H](C)C(=O)NCC(=O)N[C@@H](CCCNC(=N)N)C(=O)O)[C@@H](C)CC)C(C)C` [ovalbumin peptide] (H-ISQAVHAAHAEINEAGR-OH), the outcome in data set [3] (time 5.0 day) and in data set [5] was inactive. In [4], the Activity result is reported as “Non-Toxic”.

Take `CC[C@H](C)[C@H](NC(=O)CCCCCn1cc(CNC(=O)CCN(CCCO[C@H]2O[C@H](CO)[C@H](O)[C@H](O)[C@H]2NC(C)=O)C(=O)CCN(CCCO[C@H]2O[C@H](CO)[C@H](O)[C@H](O)[C@H]2NC(C)=O)C(=O)CCN(CCCO[C@H]2O[C@H](CO)[C@H](O)[C@H](O)[C@H]2NC(C)=O)C(=O)CCCCCNC(=O)c2ccc(Cn3c(=O)[nH]c4c(N)nc(OCCOC)nc43)cc2)nn1)C(=O)N[C@@H](CO)C(=O)N[C@@H](CCC(N)=O)C(=O)N[C@@H](C)C(=O)N[C@H](C(=O)N[C@@H](Cc1cnc[nH]1)C(=O)N[C@@H](C)C(=O)N[C@@H](C)C(=O)N[C@@H](Cc1cnc[nH]1)C(=O)N[C@@H](C)C(=O)N[C@@H](CCC(=O)O)C(=O)N[C@H](C(=O)N[C@@H](CC(N)=O)C(=O)N[C@@H](CCC(=O)O)C(=O)N[C@@H](C)C(=O)NCC(=O)N[C@@H](CCCNC(=N)N)C(=O)O)[C@@H](C)CC)C(C)C` (HELM PEPTIDE1{[COCCOc1nc(N)c2[nH]c(=O)n(Cc3ccc(C(=O)NCCCCCC(=O)N(CCCO[C@H]4O[C@H](CO)[C@H](O)[C@H](O)[C@H]4NC(C)=O)CCC(=O)N(CCCO[C@H]4O[C@H](CO)[C@H](O)[C@H](O)[C@H]4NC(C)=O)CCC(=O)N(CCCO[C@H]4O[C@H](CO)[C@H](O)[C@H](O)[C@H]4NC(C)=O)CCC(=O)[*:2])cc3)c2n1].[O=C(CCCCCn1cc(CN[*:1])nn1)[*:2]].I.S.Q.A.V.H.A.A.H.A.E.I.N.E.A.G.R}$$$$V2.0): the outcome in [1], in data set [2], in data set [6], in [7], in [10] and in data set [11] was Active. In addition, the result in data set [12] and in [15] was Active. The “fold change (FC)” value in data set [3] is listed as 30. For the same compound, the result in data set [8], in [9], in data set [13] and in [14] was inactive.

Regarding `CC[C@H](C)[C@H](NC(=O)CCCCCn1cc(CNC(=O)CCN(CCCO[C@H]2O[C@H](CO)[C@@H](O)[C@H](O)[C@@H]2O)C(=O)CCN(CCCO[C@H]2O[C@H](CO)[C@@H](O)[C@H](O)[C@@H]2O)C(=O)CCN(CCCO[C@H]2O[C@H](CO)[C@@H](O)[C@H](O)[C@@H]2O)C(=O)CCCCCNC(=O)c2ccc(Cn3c(=O)[nH]c4c(N)nc(OCCOC)nc43)cc2)nn1)C(=O)N[C@@H](CO)C(=O)N[C@@H](CCC(N)=O)C(=O)N[C@@H](C)C(=O)N[C@H](C(=O)N[C@@H](Cc1cnc[nH]1)C(=O)N[C@@H](C)C(=O)N[C@@H](C)C(=O)N[C@@H](Cc1cnc[nH]1)C(=O)N[C@@H](C)C(=O)N[C@@H](CCC(=O)O)C(=O)N[C@H](C(=O)N[C@@H](CC(N)=O)C(=O)N[C@@H](CCC(=O)O)C(=O)N[C@@H](C)C(=O)NCC(=O)N[C@@H](CCCNC(=N)N)C(=O)O)[C@@H](C)CC)C(C)C` ({X3-Ahx}-[X4][X4][X4][X2]ISQAVHAAHAEINEAGR-OH), the result in [1], in [2], in data set [6], in [7], in [11] and in [12] was Active. In addition, the outcome in data set [15] was Active. Moreover, the “fold change (FC)” value in [3] is 30. Also, the result in data set [8] and in data set [13] was inactive.

In the case of `COCCOc1nc(N)c2[nH]c(=O)n(Cc3ccc(C(=O)O)cc3)c2n1`, the result in data set [1] and in data set [2] was inactive.

Regarding `COCCOc1nc(N)c2[nH]c(=O)n(Cc3ccc(C(=O)NCCCCCC(=O)N(CCCO[C@H]4O[C@H](CO)[C@H](O)[C@H](O)[C@H]4NC(C)=O)CCC(=O)N(CCCO[C@H]4O[C@H](CO)[C@H](O)[C@H](O)[C@H]4NC(C)=O)CCC(=O)N(CCCO[C@H]4O[C@H](CO)[C@H](O)[C@H](O)[C@H]4NC(C)=O)CCC(=O)OC(C)(C)C)cc3)c2n1`, the result in data set [1] and in data set [2] was Active. The result in [9], in data set [5] and in data set [14] was inactive.

For the origin of these results see ChEMBL document CHEMBL4765240, “Design, Synthesis, and Immunological Evaluation of a Multicomponent Construct Based on a Glycotripeptoid Core Comprising B and T Cell Epitopes and a Toll-like Receptor 7 Agonist That Elicits Potent Immune Responses” (J Med Chem, 2018).
